Test results as given in ChEMBL document CHEMBL3232750, “Synthesis, structure-activity relationships, and in vitro antibacterial and antifungal activity evaluations of novel pyrazole carboxylic and dicarboxylic acid derivatives” (2014).
The source made the active and inactive calls.

How the values were obtained:
Candida parapsilosis = assay: Antifungal activity against Candida parapsilosis at 25 degC after 48 hrs by agar well diffusion assay; assay type: functional
Outline: (§1)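 Yeast suspensions of 10^7 CFU/mL were swabbed onto Sabouraud Dextrose Agar and dried about 40 min at 35 °C. Compounds were dissolved in DMSO (2.5 mg/ml initial) and diluted two-fold in DMSO, then loaded into 6 mm wells. Plates: 2 h pre-incubation at 25 °C, then 48 h at 25 °C. MIC read as the lowest concentration inhibiting growth around the well, in duplicate. The C. albicans clinical isolate came from a hospitalized patient at Eskisehir Osmangazi University hospital; the standard strain came from a culture collection.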

Candida tropicalis = assay: Antifungal activity against Candida tropicalis at 25 degC after 48 hrs by agar well diffusion assay; assay type: functional; outline: as §1
Staphylococcus aureus [1] = assay: Antibacterial activity against Staphylococcus aureus at 37 degC after 24 hrs by agar well diffusion assay; assay type: functional
Outline: (§2)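 Compounds dissolved in DMSO at 2.5 mg/ml initial concentration, then serially diluted two-fold in DMSO. Nutrient Agar plates were swabbed with 10^8 CFU/mL bacteria and dried about 40 min at 35 °C. Solution was placed in 6 mm wells, then 2 h pre-incubation at 25 °C and 24 h at 37 °C. MIC is the lowest concentration giving a growth-inhibition zone around the well. Duplicate.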

Pseudomonas aeruginosa = assay: Antibacterial activity against Pseudomonas aeruginosa at 37 degC after 24 hrs by agar well diffusion assay; assay type: functional, organism-based; outline: as §2
Nakaseomyces glabratus = assay: Antifungal activity against Candida glabrata at 25 degC after 48 hrs by agar well diffusion assay; assay type: functional; outline: as §1
Staphylococcus aureus [2] = assay: Antibacterial activity against methicillin-resistant Staphylococcus aureus at 37 degC after 24 hrs by agar well diffusion assay; assay type: functional
Outline: (§3)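 Bacteria kept on Nutrient Agar slants at 4 °C and subcultured before use. Suspensions of 10^8 CFU/mL were swabbed onto Nutrient Agar and the plates dried 40 min at 35 °C. Compounds were dissolved in DMSO starting at 2.5 mg/ml, serially diluted two-fold, and loaded into 6 mm wells. Plates were pre-incubated 2 h at 25 °C, then 24 h at 37 °C. Inhibition zones were read and the MIC taken as the lowest inhibiting concentration. Duplicates were run.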

Candida albicans [3] = assay: Antifungal activity against Candida albicans ESOGU at 25 degC after 48 hrs by agar well diffusion assay; assay type: functional; outline: as §1
Escherichia coli = assay: Antibacterial activity against Escherichia coli at 37 degC after 24 hrs by agar well diffusion assay; assay type: functional, organism-based; outline: as §2
Enterococcus = assay: Antibacterial activity against vancomycin-resistant Enterococcus species at 37 degC after 24 hrs by agar well diffusion assay; assay type: functional, organism-based; outline: as §3
Candida albicans [4] = assay: Antifungal activity against Candida albicans at 25 degC after 48 hrs by agar well diffusion assay; assay type: functional; outline: as §1

Cc1ccc(NC(=O)c2nn(-c3cccc([N+](=O)[O-])c3)c(-c3ccccc3)c2C(=O)Nc2ccc(C)cc2)cc1
inactive: Activity (Candida parapsilosis) | Activity (Candida tropicalis) | Activity (Staphylococcus aureus [1]) | Activity (Pseudomonas aeruginosa) | Activity (Nakaseomyces glabratus) | Activity (Staphylococcus aureus [2]) | Activity (Candida albicans [3]) | Activity (Escherichia coli) | Activity (Enterococcus)
25 µg/mL: MIC (Candida albicans [4])

CNC(=O)NC(=O)c1nn(-c2cccc([N+](=O)[O-])c2)c(-c2ccccc2)c1C(=O)NC(=O)NC
25 µg/mL: MIC (Candida albicans [3]) | MIC (Candida albicans [4])
50 µg/mL: MIC (Staphylococcus aureus [1]) | MIC (Staphylococcus aureus [2])
inactive: Activity (Candida parapsilosis) | Activity (Candida tropicalis) | Activity (Pseudomonas aeruginosa) | Activity (Nakaseomyces glabratus) | Activity (Escherichia coli) | Activity (Enterococcus)

CCOC(=O)c1c(C(=O)Nc2ccc(C(F)(F)F)cc2)nn(-c2cccc([N+](=O)[O-])c2)c1-c1ccccc1
25 µg/mL: MIC (Candida albicans [3]) | MIC (Candida albicans [4])
inactive: Activity (Candida parapsilosis) | Activity (Candida tropicalis) | Activity (Staphylococcus aureus [1]) | Activity (Pseudomonas aeruginosa) | Activity (Nakaseomyces glabratus) | Activity (Staphylococcus aureus [2]) | Activity (Escherichia coli) | Activity (Enterococcus)

CCNC(=S)NC(=O)c1nn(-c2cccc([N+](=O)[O-])c2)c(-c2ccccc2)c1C(=O)NC(=S)NCC
inactive: Activity (Candida parapsilosis) | Activity (Candida tropicalis) | Activity (Staphylococcus aureus [1]) | Activity (Pseudomonas aeruginosa) | Activity (Nakaseomyces glabratus) | Activity (Staphylococcus aureus [2]) | Activity (Escherichia coli) | Activity (Enterococcus)
25 µg/mL: MIC (Candida albicans [3]) | MIC (Candida albicans [4])

CCOC(=O)c1c(C(=O)Nc2ccc(F)cc2)nn(-c2cccc([N+](=O)[O-])c2)c1-c1ccccc1
50 µg/mL: MIC (Candida albicans [3]) | MIC (Candida albicans [4])
inactive: Activity (Candida parapsilosis) | Activity (Candida tropicalis) | Activity (Staphylococcus aureus [1]) | Activity (Pseudomonas aeruginosa) | Activity (Nakaseomyces glabratus) | Activity (Staphylococcus aureus [2]) | Activity (Escherichia coli) | Activity (Enterococcus)

O=C(Nc1ccc(C(F)(F)F)cc1)c1nn(-c2cccc([N+](=O)[O-])c2)c(-c2ccccc2)c1C(=O)Nc1ccc(C(F)(F)F)cc1
50 µg/mL: MIC (Candida albicans [4])
inactive: Activity (Candida parapsilosis) | Activity (Candida tropicalis) | Activity (Staphylococcus aureus [1]) | Activity (Pseudomonas aeruginosa) | Activity (Nakaseomyces glabratus) | Activity (Staphylococcus aureus [2]) | Activity (Candida albicans [3]) | Activity (Escherichia coli) | Activity (Enterococcus)

O=C(Nc1ccc(F)cc1)c1nn(-c2cccc([N+](=O)[O-])c2)c(-c2ccccc2)c1C(=O)Nc1ccc(F)cc1
25 µg/mL: MIC (Candida albicans [4])
inactive: Activity (Candida parapsilosis) | Activity (Candida tropicalis) | Activity (Staphylococcus aureus [1]) | Activity (Pseudomonas aeruginosa) | Activity (Nakaseomyces glabratus) | Activity (Staphylococcus aureus [2]) | Activity (Candida albicans [3]) | Activity (Escherichia coli) | Activity (Enterococcus)

O=C(Nc1cccc([N+](=O)[O-])c1)c1nn(-c2cccc([N+](=O)[O-])c2)c(-c2ccccc2)c1C(=O)Nc1cccc([N+](=O)[O-])c1
50 µg/mL: MIC (Candida parapsilosis; Lodderomyces parapsilosis)
inactive: Activity (Candida tropicalis) | Activity (Staphylococcus aureus [1]) | Activity (Pseudomonas aeruginosa) | Activity (Nakaseomyces glabratus) | Activity (Staphylococcus aureus [2]) | Activity (Escherichia coli) | Activity (Enterococcus)
25 µg/mL: MIC (Candida albicans [3]) | MIC (Candida albicans [4])

O=c1[nH][nH]c(=O)c2c(-c3ccccc3)n(-c3cccc([N+](=O)[O-])c3)nc12
inactive: Activity (Candida parapsilosis) | Activity (Candida tropicalis) | Activity (Staphylococcus aureus [1]) | Activity (Pseudomonas aeruginosa) | Activity (Nakaseomyces glabratus) | Activity (Staphylococcus aureus [2]) | Activity (Candida albicans [3]) | Activity (Escherichia coli) | Activity (Enterococcus)
50 µg/mL: MIC (Candida albicans [4])

O=C(Nc1ccccc1C(F)(F)F)c1nn(-c2cccc([N+](=O)[O-])c2)c(-c2ccccc2)c1C(=O)Nc1ccccc1C(F)(F)F
25 µg/mL: MIC (Candida albicans [4])
50 µg/mL: MIC (Candida albicans [3])
inactive: Activity (Candida parapsilosis) | Activity (Candida tropicalis) | Activity (Staphylococcus aureus [1]) | Activity (Pseudomonas aeruginosa) | Activity (Nakaseomyces glabratus) | Activity (Staphylococcus aureus [2]) | Activity (Escherichia coli) | Activity (Enterococcus)

O=C(Nc1ccccc1F)c1nn(-c2cccc([N+](=O)[O-])c2)c(-c2ccccc2)c1C(=O)Nc1ccccc1F
inactive: Activity (Candida parapsilosis) | Activity (Candida tropicalis) | Activity (Staphylococcus aureus [1]) | Activity (Pseudomonas aeruginosa) | Activity (Nakaseomyces glabratus) | Activity (Staphylococcus aureus [2]) | Activity (Candida albicans [3]) | Activity (Escherichia coli) | Activity (Enterococcus)
25 µg/mL: MIC (Candida albicans [4])

CCOC(=O)c1c(C(=O)Nc2ccccc2F)nn(-c2cccc([N+](=O)[O-])c2)c1-c1ccccc1
25 µg/mL: MIC (Candida albicans [4])
50 µg/mL: MIC (Nakaseomyces glabratus) | MIC (Candida albicans [3])
inactive: Activity (Candida parapsilosis) | Activity (Candida tropicalis) | Activity (Staphylococcus aureus [1]) | Activity (Pseudomonas aeruginosa) | Activity (Staphylococcus aureus [2]) | Activity (Escherichia coli) | Activity (Enterococcus)

O=C(O)c1cnn(-c2cccc([N+](=O)[O-])c2)c1-c1ccccc1
50 µg/mL: MIC (Staphylococcus aureus [1])
25 µg/mL: MIC (Staphylococcus aureus [2]) | MIC (Candida albicans [4])
inactive: Activity (Candida parapsilosis) | Activity (Candida tropicalis) | Activity (Pseudomonas aeruginosa) | Activity (Nakaseomyces glabratus) | Activity (Candida albicans [3]) | Activity (Escherichia coli) | Activity (Enterococcus)

CCOC(=O)c1c(C(=O)Nc2ccccc2C(F)(F)F)nn(-c2cccc([N+](=O)[O-])c2)c1-c1ccccc1
inactive: Activity (Candida parapsilosis) | Activity (Candida tropicalis) | Activity (Staphylococcus aureus [1]) | Activity (Pseudomonas aeruginosa) | Activity (Nakaseomyces glabratus) | Activity (Staphylococcus aureus [2]) | Activity (Escherichia coli) | Activity (Enterococcus)
50 µg/mL: MIC (Candida albicans [3]) | MIC (Candida albicans [4])

O=C(Nc1cccc(F)c1)c1nn(-c2cccc([N+](=O)[O-])c2)c(-c2ccccc2)c1C(=O)Nc1cccc(F)c1
inactive: Activity (Candida parapsilosis) | Activity (Candida tropicalis) | Activity (Staphylococcus aureus [1]) | Activity (Pseudomonas aeruginosa) | Activity (Nakaseomyces glabratus) | Activity (Staphylococcus aureus [2]) | Activity (Candida albicans [3]) | Activity (Escherichia coli) | Activity (Enterococcus)
50 µg/mL: MIC (Candida albicans [4])

CCOC(=O)c1c(C(=O)Nc2cccc(F)c2)nn(-c2cccc([N+](=O)[O-])c2)c1-c1ccccc1
50 µg/mL: MIC (Candida albicans [3])
inactive: Activity (Candida parapsilosis) | Activity (Candida tropicalis) | Activity (Staphylococcus aureus [1]) | Activity (Pseudomonas aeruginosa) | Activity (Nakaseomyces glabratus) | Activity (Staphylococcus aureus [2]) | Activity (Escherichia coli) | Activity (Enterococcus)
25 µg/mL: MIC (Candida albicans [4])

CCOC(=O)c1c(C(=O)Nc2cccc(C(F)(F)F)c2)nn(-c2cccc([N+](=O)[O-])c2)c1-c1ccccc1
25 µg/mL: MIC (Candida albicans [4])
inactive: Activity (Candida parapsilosis) | Activity (Staphylococcus aureus [1]) | Activity (Pseudomonas aeruginosa) | Activity (Nakaseomyces glabratus) | Activity (Staphylococcus aureus [2]) | Activity (Escherichia coli) | Activity (Enterococcus)
50 µg/mL: MIC (Candida tropicalis) | MIC (Candida albicans [3])
